From ChEMBL document CHEMBL1148824, “Quinazolinone derivatives as orally available ghrelin receptor antagonists for the treatment of diabetes and obesity” (J Med Chem, 2007)
Values after ≈ are worked out from the molar mass of the structure shown. Each block holds one compound with its values, some of them ahead of it. Active and inactive are the calls of the source. The calls are words filed in the database; no cut-off is given here.

Columns and labels:
[1] = Cmax in Wistar rat at 3 mg/kg, po; format: ADME, organism-based; design: dose 3 mg/kg, route oral; conditions: in vivo
Procedure, shortened: (§1)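 Wistar rat pharmacokinetic screen; single oral dose of 3 mg/kg in PEG400/methanesulfonic acid (80:20) vehicle; plasma exposure measured.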

[2] = target: T1, Growth hormone secretagogue receptor type 1 (Homo sapiens, UniProt Q92847); assay: Agonist activity at human recombinant GHSR1a expressed in HEK293F cells assessed as stimulation of [35S]GTP-gamma-S binding relative to ghrelin; format: functional, cell-based
T1 sequence (Q92847 whole entry): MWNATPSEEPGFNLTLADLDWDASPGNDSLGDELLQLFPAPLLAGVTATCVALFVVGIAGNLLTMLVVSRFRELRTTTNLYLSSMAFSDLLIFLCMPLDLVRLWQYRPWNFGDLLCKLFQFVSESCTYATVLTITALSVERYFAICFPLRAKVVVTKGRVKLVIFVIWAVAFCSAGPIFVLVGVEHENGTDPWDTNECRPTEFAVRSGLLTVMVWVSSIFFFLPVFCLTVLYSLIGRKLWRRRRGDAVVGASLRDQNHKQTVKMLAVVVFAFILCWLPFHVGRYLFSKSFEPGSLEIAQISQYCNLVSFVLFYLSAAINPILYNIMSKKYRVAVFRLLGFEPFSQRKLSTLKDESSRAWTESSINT
Procedure, shortened: (§2)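 Functional read-out as GTPγS binding to membranes from HEK293F cells overexpressing recombinant GHS-R1a; values are the mean of at least two replicates.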

[3] = target: Ghrelin receptor (Ovis aries, UniProt Q8MHZ5); assay: Displacement of [125I]ghrelin from ovine recombinant GHSR1a expressed in HEK293F cells after 6 hrs by scintillation proximity assay; format: cell-based
Ghrelin receptor, sequence (Q8MHZ5 whole entry): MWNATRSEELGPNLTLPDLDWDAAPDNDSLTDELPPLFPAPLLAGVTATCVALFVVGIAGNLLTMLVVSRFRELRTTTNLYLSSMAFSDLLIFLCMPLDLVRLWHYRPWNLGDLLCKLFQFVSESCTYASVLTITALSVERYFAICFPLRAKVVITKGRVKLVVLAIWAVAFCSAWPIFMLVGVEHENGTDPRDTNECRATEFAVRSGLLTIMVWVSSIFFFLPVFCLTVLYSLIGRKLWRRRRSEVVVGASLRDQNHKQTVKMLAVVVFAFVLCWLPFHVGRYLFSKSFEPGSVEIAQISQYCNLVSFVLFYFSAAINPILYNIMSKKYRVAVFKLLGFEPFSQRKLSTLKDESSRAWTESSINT

[4] = target: T1, Growth hormone secretagogue receptor type 1; assay: Antagonist activity at human recombinant GHSR1a expressed in HEK293F cells by [35S]GTP-gamma-S binding assay; format: functional, cell-based; procedure, shortened: as §2
[5] = Aqueous solubility at pH 7.2; format: physicochemical
[6] = target: Cytochrome P450 2D6 (Homo sapiens, UniProt P10635); assay: Inhibition of CYP2D6; format: ADME
Cytochrome P450 2D6, sequence (P10635 whole entry): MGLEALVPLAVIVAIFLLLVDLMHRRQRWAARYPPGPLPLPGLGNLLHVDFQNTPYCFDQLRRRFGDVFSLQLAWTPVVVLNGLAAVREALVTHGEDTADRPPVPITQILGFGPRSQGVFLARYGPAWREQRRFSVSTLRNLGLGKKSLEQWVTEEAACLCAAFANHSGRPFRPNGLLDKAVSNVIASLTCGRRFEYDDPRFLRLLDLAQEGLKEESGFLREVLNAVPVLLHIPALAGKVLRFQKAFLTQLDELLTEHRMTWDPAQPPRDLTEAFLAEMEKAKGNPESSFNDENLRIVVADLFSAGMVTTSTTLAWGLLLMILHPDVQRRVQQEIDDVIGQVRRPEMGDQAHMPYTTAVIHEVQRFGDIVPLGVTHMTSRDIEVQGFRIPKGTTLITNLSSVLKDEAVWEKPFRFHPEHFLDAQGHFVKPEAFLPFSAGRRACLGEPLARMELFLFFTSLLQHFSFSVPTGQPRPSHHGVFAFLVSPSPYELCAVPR

[7] = target: T2, 5-hydroxytryptamine receptor 2C (Homo sapiens, UniProt P28335); assay: Displacement of […] from 5HT2c receptor
T2 sequence (P28335 whole entry): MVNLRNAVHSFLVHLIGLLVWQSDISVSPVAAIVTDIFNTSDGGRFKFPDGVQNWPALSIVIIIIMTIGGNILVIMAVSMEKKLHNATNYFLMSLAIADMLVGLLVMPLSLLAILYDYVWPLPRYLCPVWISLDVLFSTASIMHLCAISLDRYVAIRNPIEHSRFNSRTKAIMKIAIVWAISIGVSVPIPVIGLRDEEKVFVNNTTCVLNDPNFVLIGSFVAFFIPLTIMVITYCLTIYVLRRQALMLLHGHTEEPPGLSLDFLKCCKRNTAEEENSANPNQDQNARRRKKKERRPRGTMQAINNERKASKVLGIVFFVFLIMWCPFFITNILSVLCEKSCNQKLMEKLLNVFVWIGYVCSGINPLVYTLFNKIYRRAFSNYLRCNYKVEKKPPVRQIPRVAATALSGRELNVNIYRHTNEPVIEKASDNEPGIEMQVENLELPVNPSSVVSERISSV

[8] = Cmax in Wistar rat plasma at 0.7 mg/kg, iv; format: ADME, organism-based; design: dose 0.7 mg/kg, route intravenous
[9] = AUC in Wistar rat plasma at 3 mg/kg, po; format: ADME, organism-based; design: dose 3 mg/kg, route oral; procedure, shortened: as §1
[10] = test system: Mus musculus; assay: Decrease in body weight in DIO C57BL/6 mouse at 30 mg/kg, po after 9 days; format: functional
[11] = AUC (0-t) in Wistar rat plasma at 0.7 mg/kg, iv; format: ADME, organism-based; design: dose 0.7 mg/kg, route intravenous
[12] = species: Homo sapiens; assay: Binding affinity to calcium channel L type
[13] = Cmax in Wistar rat plasma at 3 mg/kg, po; format: ADME, organism-based; design: dose 3 mg/kg, route oral; procedure, shortened: as §1
[14] = target: 5-hydroxytryptamine receptor 2A (Homo sapiens) (UniProt P28223); assay: Binding affinity to 5HT2a receptor
5-hydroxytryptamine receptor 2A (Homo sapiens), sequence (P28223 whole entry): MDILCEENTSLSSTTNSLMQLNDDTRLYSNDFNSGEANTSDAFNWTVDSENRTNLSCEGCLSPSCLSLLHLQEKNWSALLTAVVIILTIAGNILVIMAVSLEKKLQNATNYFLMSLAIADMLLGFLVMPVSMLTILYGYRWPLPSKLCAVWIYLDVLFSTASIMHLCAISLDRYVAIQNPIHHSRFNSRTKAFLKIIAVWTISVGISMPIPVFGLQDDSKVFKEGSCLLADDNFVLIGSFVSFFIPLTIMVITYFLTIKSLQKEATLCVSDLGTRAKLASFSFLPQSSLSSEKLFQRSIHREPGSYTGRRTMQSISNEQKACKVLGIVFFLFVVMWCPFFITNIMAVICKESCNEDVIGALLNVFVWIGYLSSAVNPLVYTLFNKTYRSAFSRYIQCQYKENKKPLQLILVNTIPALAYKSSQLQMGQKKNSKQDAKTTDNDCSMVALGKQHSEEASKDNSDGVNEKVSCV

[15] = test system: Rattus norvegicus; assay: Half life in Wistar rat plasma at 0.7 mg/kg, iv; format: ADME, organism-based; design: dose 0.7 mg/kg, route intravenous; conditions: in vivo
[16] = target: 5-hydroxytryptamine receptor 2B (Homo sapiens) (UniProt P41595); assay: Binding affinity to 5HT2b receptor
5-hydroxytryptamine receptor 2B (Homo sapiens), sequence (P41595 whole entry): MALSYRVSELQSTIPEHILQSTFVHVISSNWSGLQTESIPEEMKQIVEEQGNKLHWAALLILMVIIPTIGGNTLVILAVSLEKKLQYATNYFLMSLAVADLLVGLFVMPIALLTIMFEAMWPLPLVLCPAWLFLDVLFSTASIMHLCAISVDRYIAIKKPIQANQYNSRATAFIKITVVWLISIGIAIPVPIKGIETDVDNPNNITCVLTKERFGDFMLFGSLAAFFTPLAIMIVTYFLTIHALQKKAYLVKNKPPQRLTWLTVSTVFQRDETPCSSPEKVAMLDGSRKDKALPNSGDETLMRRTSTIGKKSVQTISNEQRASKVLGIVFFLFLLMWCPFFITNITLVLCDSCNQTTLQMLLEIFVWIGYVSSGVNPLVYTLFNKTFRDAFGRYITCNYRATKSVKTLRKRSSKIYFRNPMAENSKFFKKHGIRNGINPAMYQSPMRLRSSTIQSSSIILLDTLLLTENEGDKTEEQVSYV

[17] = test system: Mus musculus; assay: Increase in food intake in DIO C57BL/6 mouse at 30 mg/kg, after 5 hrs relative to control; format: functional
[18] = test system: Mus musculus; assay: Decrease in food intake in DIO C57BL/6 mouse at 30 mg/kg, po after 24 hrs relative to control; format: functional, organism-based; design: dose 30 mg/kg
[19] = Cmax in po dosed DIO C57BL/6 mouse after 5 hrs; format: ADME, organism-based; design: route oral; conditions: in vivo
[20] = Bioavailability in Wistar rat plasma at 3 mg/kg, po; format: ADME, organism-based
[21] = test system: Mus musculus; assay: Decrease in body weight in DIO C57BL/6 mouse at 10 mg/kg, po after 9 days; format: functional, organism-based; design: dose 10 mg/kg
[22] = target: Motilin receptor (Homo sapiens) (UniProt O43193); assay: Binding affinity to motilin receptor
Motilin receptor (Homo sapiens), sequence (O43193 whole entry): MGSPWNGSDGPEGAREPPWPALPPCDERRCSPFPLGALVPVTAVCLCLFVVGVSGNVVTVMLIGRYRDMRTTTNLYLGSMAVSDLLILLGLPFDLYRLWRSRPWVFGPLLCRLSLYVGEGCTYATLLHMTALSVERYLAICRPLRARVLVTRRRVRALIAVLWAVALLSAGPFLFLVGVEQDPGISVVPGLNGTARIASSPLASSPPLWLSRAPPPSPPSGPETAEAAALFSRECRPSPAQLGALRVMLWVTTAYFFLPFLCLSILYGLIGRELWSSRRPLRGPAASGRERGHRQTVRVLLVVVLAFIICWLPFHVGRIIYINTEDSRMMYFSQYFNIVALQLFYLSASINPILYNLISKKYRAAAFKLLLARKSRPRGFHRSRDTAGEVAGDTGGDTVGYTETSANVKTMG

[23] = test system: Brain; assay: Drug level in po dosed DIO C57BL/6 mouse brain after 5 hrs relative to plasma concentration; format: ADME, organism-based
[24] = test system: Rattus norvegicus; assay: Decrease in blood glucose level in DIO Wistar rat using at 10 mg/kg after 5 hrs by IPGTT test relative to control; format: functional; design: scale not given: the % may be the effect or the level left
[25] = test system: Rattus norvegicus; assay: Volume of distribution at steady state in Wistar rat plasma at 0.7 mg/kg, iv; format: ADME, organism-based; design: dose 0.7 mg/kg, route intravenous; conditions: in vivo
[26] = Cmax in Wistar rat plasma at 1 mg/kg, iv; format: ADME, organism-based; design: dose 1 mg/kg, route intravenous
[27] = Volume of distribution in Wistar rat plasma at 1 mg/kg, iv; format: ADME, organism-based; design: dose 1 mg/kg, route intravenous; conditions: read-out: Vdss

Cmax [1]: 150 nM
Structure (SMILES): Cc1ccccc1-c1nc2ccc(-c3ccc(Cl)cc3)cc2c(=O)n1CC1CCCN(C(C)C)C1 (stereo not drawn)

Cmax [1]: 40 nM | E/Emax [2]: 92% | EC50 [2]: 6.5 nM | Ki [3]: 0.9 nM
Structure (SMILES): Cc1ccccc1-c1nc2ccc(Oc3ccc(F)cc3)cc2c(=O)n1CC1CCCNC1 (stereo not drawn)

Cmax [1]: 100 nM | Kb [4]: 14 nM | E/Emax [2]: -9% | Ki [3]: 16 nM
Structure (SMILES): Cc1ccccc1-c1nc2ccc(-c3ccc(Cl)cc3)cc2c(=O)n1CC1CCCN(CCF)C1 (stereo not drawn)

Kb [4]: 0.19 nM | E/Emax [2]: 22%
Structure (SMILES): Cc1ccccc1-c1nc2ccc(Oc3ccc(F)cc3)cc2c(=O)n1C[C@H]1CCCN(C(C)C)C1 (stereo in doubt; 36)

Cmax [1]: 120 nM | Ki [3]: 1.8 nM
Structure (SMILES): CCN1CCCC(Cn2c(-c3ccccc3C)nc3ccc(-c4ccc(Cl)cc4)cc3c2=O)C1 (stereo not drawn) [listing 1 of 2 here]

Ki [3]: 47 nM
Structure (SMILES): Cc1ccccc1-c1nc2ccc(Oc3ccc(F)cc3)cc2c(=O)n1C[C@@H]1CCCN(C(C)C)C1

Kb [4]: 3.2 nM | E/Emax [2]: 12%
Structure (SMILES): CCN1CCCC(Cn2c(-c3ccccc3C)nc3ccc(-c4ccc(Cl)cc4)cc3c2=O)C1 (stereo not drawn) [listing 2 of 2 here]

solubility [5]: 500 µM (≈ 205 µg/mL) | AUC [9]: 1300 ng·h/mL | Activity [12]: > 1 µM | Cmax [13]: 80 ng/mL | Activity [14]: > 1 µM | Cmax [1]: 220 nM | Kb [4]: 11 nM | E/Emax [2]: 11% | Activity [16]: > 1 µM | Cmax [26]: 110 ng/mL | Cmax [19]: 3400 nM | Vd [27]: 19.2 L/kg | bioavailability [20]: 85% | Ki [7]: > 1000 nM | Activity [22]: > 1 µM | Drug uptake [23]: 19% | Ki [3]: 17 nM
Structure (SMILES): Cc1nc2ccc(Oc3ccc(F)cc3)cc2c(=O)n1C[C@H]1CCCN(C(C)C)C1
Activity [10]: <=5% | Activity [17]: -12% | Activity [18]: Active | Activity [24]: -23%

Cmax [1]: 170 nM | Ki [3]: 2000 nM
Structure (SMILES): Cc1ccccc1-c1nc2ccc(-c3ccc(Cl)cc3)cc2c(=O)n1CC1CCCN(CC(F)(F)F)C1 (stereo not drawn)

The next lines start with the compound.

Structure (SMILES): CCN1CCC[C@@H](Cn2c(-c3ccccc3C)nc3ccc(OC(F)(F)F)cc3c2=O)C1
Ki [3]: 95 nM

Structure (SMILES): CC(C)c1nc2ccc(-c3ccccc3Cl)cc2c(=O)n1C[C@@H]1CCCN(C(C)C)C1
Ki [3]: 1800 nM

Structure (SMILES): Cc1ccccc1-c1nc2ccccc2c(=O)n1CC1CCCN(C(C)C)C1 (stereo not drawn)
Ki [3]: 1200 nM

Structure (SMILES): CC(C)c1nc2ccc(-c3ccccc3Cl)cc2c(=O)n1C[C@H]1CCCN(C(C)C)C1
Ki [3]: 127 nM

Structure (SMILES): Cc1ccccc1-c1nc2ccc(-c3ccc(Cl)cc3)cc2c(=O)n1CC1CCCN(C2CCC2)C1 (stereo not drawn)
Cmax [1]: 220 nM | Kb [4]: 2.7 nM | E/Emax [2]: -20% | Ki [3]: 2.5 nM

Structure (SMILES): Cc1nc2ccc(-c3ccc(Cl)cc3)cc2c(=O)n1C[C@H]1CCCN(C(C)C)C1
solubility [5]: 125 µM (≈ 51.2 µg/mL) | IC50 [6]: 9600 nM | E/Emax [2]: 0% | Ki [7]: > 1000 nM | Ki [3]: 110 nM

Structure (SMILES): CCN1CCCC(Cn2c(-c3ccccc3OC)nc3ccc(OC)cc3c2=O)C1 (stereo not drawn)
Ki [3]: 910 nM

Structure (SMILES): CCN1CCC[C@@H](Cn2c(C(C)C)nc3ccc(-c4ccc(F)cc4)cc3c2=O)C1
Ki [3]: 5700 nM

Structure (SMILES): CCCCN(C)c1ccc2nc(-c3ccccc3OC)n(CC3CCCNC3)c(=O)c2c1 (stereo not drawn)
Ki [3]: 36 nM

Structure (SMILES): CC(C)c1nc2ccc(-c3ccc(F)cc3)cc2c(=O)n1C[C@H]1CCCN(C(C)C)C1
Cmax [8]: 100 ng/mL | solubility [5]: 280 µM (≈ 118 µg/mL) | AUC [9]: 1700 ng·h/mL | IC50 [6]: 150 nM | Activity [10]: Active | AUC(0-t) [11]: 580 ng·h/mL | Activity [12]: > 1 µM | Cmax [13]: 70 ng/mL | Activity [14]: > 1 µM | t1/2 [15]: 16 h | Cmax [1]: 150 nM | Kb [4]: 14 nM | E/Emax [2]: 15% | Activity [16]: > 1 µM | Activity [17]: -17% | Activity [18]: Active | Cmax [19]: 800 nM | bioavailability [20]: 69% | Ki [7]: > 1000 nM | Activity [21]: Active | Activity [22]: > 1 µM | Drug uptake [23]: 76% | Activity [24]: -20% | Vdss [25]: 0.68 L/kg | Ki [3]: 39 nM

Structure (SMILES): CCN1CCC[C@H](Cn2c(-c3ccc(C(F)(F)F)cc3)nc3ccc(-c4ccc(Cl)cc4)cc3c2=O)C1
Ki [3]: 16 nM

Structure (SMILES): CC(C)c1nc2ccc(-c3ccc(Cl)cc3)cc2c(=O)n1C[C@H]1CCCN(C(C)C)C1
solubility [5]: 60 µM (≈ 26.3 µg/mL) | IC50 [6]: 6300 nM | Cmax [1]: 290 nM | Kb [4]: 77 nM | E/Emax [2]: 0% | Ki [7]: > 1000 nM | Ki [3]: 45 nM
